# Experimental data: the RNAGym collection of RNA variant scans (doi:10.1126/science.aae0568)
# This sample holds only a part of the variants without activity.
# B1: tRNA (parent)
# chain: GUUCCGUUGGCGUAAUGGUAACGCGUCUCCCUCCUAAGGAGAAGACUGCGGGUUCGAGUCCCGUACGGAACG
# Variants of: B1
# Test: yeast fitness relative to wild type (ratio to wild type); higher = fitter; tRNA-Arg(CCU), competitive growth, 37 C, YPD
# In short: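 Variants of the tRNA-Arg(CCU) gene were chemically synthesised with a 3% per-site mutation rate across 69 sites and placed at the native genomic locus in Saccharomyces cerevisiae. Six parallel replicates of the pooled strains were competed in YPD at 37°C for 24 hours, and gene amplicons from the start and end populations were read by 100-nucleotide paired-end sequencing. Darwinian fitness relative to wild type was derived from changes in genotype frequencies. Genotypes required ≥ 100 starting reads, and estimates < 0.5 were set to 0.5.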
row,Variant,yeast fitness
1,GUUCCGUUGGCGUAAUGGUAAUGCGUCUUCCUCCUAAGGAGAAGACUGAGGGUUCGAGUCCCGUACGGAACG [C22U C29U C49A],≤ 0.5
2,GUUCCGUUGGCGUAAUGGUAAUGCGUCUUCCUCCUAAGGAAAAGACUGCGGGUUCGAGUCCGGUACGGAACG [C22U C29U G41A C62G],≤ 0.5
3,GUUCCGUUGGCGUAAUGGUAAUGCGUCUCACUCCUAAGGAGAAGACUGCGGGUUCGAGUCCCGUACGGAACG [C22U C30A],0.706
4,GUUCCGUUGGCGUAAUGGUAAUGCGUCUCAUUCCUAAGGAGAAGACUGCGGGUUCGAGUCCCGUACGGAACG [C22U C30A C31U],≤ 0.5
5,GUUCCGUUGGCGUAAUGGUAAUGCGUCUCACUCCUAAGGAGAAGACUGCGGGUUGGAGUCCCGUACGGAACG [C22U C30A C55G],≤ 0.5
6,GUUCCGUUGGCGUAAUGGUAAUGCGUCUCACUCCUAAGGAGAAGACUGCGGGUUCGAGUCCCGAACGGAACG [C22U C30A U64A],0.574
7,GUUCCGUUGGCGUAAUGGUAAUGCGUCUCGCUCCUAAGGAGAAGACUGCGGGUUCGAGUCCCGUACGGAACG [C22U C30G],0.515
8,GUUCCGUUGGCGUAAUGGUAAUGCGUCUCGCUCCUAAGGAGAAGACUGCGGGUUCGAGUCCCGUCUGGAACG [C22U C30G A65C C66U],0.62
9,GUUCCGUUGGCGUAAUGGUAAUGCGUCUCGCUCCUAAGGAGAAGACUGCGGAUUCGAGUCCCGUACGGAACG [C22U C30G G52A],0.514
10,GUUCCGUUGGCGUAAUGGUAAUGCGUCUCGCUCCUAAGGAGAAGACUGCGGGUCCGAGUCCGGUUCGGAACG [C22U C30G U54C C62G A65U],≤ 0.5
11,GUUCCGUUGGCGUAAUGGUAAUGCGUCUCUCUCCUAAGGAGAAGACUGCGGGUUCGAGUCCCGUACGGAACG [C22U C30U],0.758
12,GUUCCGUUGGCGUAAUGGUAAUGCGUCUCUCUCCUAGGGAGAAGACUGCGGGUUCGAGUCCCGUACGAAACG [C22U C30U A37G G68A],≤ 0.5
13,GUUCCGUUGGCGUAAUGGUAAUGCGUCUCUCUCCUAUGGAGAAGAGUGCGGGUUCGAGUCCCGAACAGAACG [C22U C30U A37U C46G U64A G67A],≤ 0.5
14,GUUCCGUUGGCGUAAUGGUAAUGCGUCUCUCUCCUAAGGAGGAGACUGCGGGUUCGAGUCACGUACGGAACG [C22U C30U A42G C61A],0.584
15,GUUCCGUUGGCGUAAUGGUAAUGCGUCUCUCUCCUAAGGAGAAGACUGCGGGUUCGCGUCCCGUACGGAACG [C22U C30U A57C],0.528
16,GUUCCGUUGGCGUAAUGGUAAUGCGUCUCUCUUCUAAGGAGAAGCCUGCGGGUUCCAGUCCCGUACGCAACG [C22U C30U C33U A45C G56C G68C],≤ 0.5
17,GUUCCGUUGGCGUAAUGGUAAUGCGUCUCUCUCCUAAGGAGAAGACUGGGGGUUCGAGUCCCGUACGGAACG [C22U C30U C49G],0.556
18,GUUCCGUUGGCGUAAUGGUAAUGCGUCUCUCUCCUAAGGAGAAGACUGCGGGUUGGAGUCCCGUACGGAACG [C22U C30U C55G],≤ 0.5
19,GUUCCGUUGGCGUAAUGGUAAUGCGUCUCUCUCCUAAGGAGAAGACAGCGGGUUCGAGUCCUGUACGGAACG [C22U C30U U47A C62U],≤ 0.5

row,Variant,yeast fitness
1,GUUCCGUUGGCGUAAUGGUAAUGCGUCUCUCUCCUAAGGAGAAGACCGCGGGUACGAGUCCCGUACGGAACG [C22U C30U U47C U54A],≤ 0.5
2,GUUCCGUUGGCGUAAUGGUAAUGCGUCUCCAUCCUAAGGAGAAGACUGCGGGUUCGAGUGCCGUACGGAACG [C22U C31A C60G],≤ 0.5
3,GUUCCGUUGGCGUAAUGGUAAUGCGUCUCCAUCCUAAGGAGAAGACUGCGGGUUCGAGUUCCGUACGGAACG [C22U C31A C60U],≤ 0.5
4,GUUCCGUUGGCGUAAUGGUAAUGCGUCUCCGUCCUAAGGAGAAGACUGCGGGUUCGAGUCCCGUACGGAACG [C22U C31G],0.834
5,GUUCCGUUGGCGUAAUGGUAAUGCGUCUCCGUCCUUAGGAGAAGACUGCGGGUUCGAGUCCCGUACGGAACG [C22U C31G A36U],≤ 0.5
6,GUUCCGUUGGCGUAAUGGUAAUGCGUCUCCGUCCUAAGGAGAUGACUGUGGGUUCGAGUACCGUACGGAGCG [C22U C31G A43U C49U C60A A70G],≤ 0.5
7,GUUCCGUUGGCGUAAUGGUAAUGCGUCUCCGUACUAAAGAGAAGACAGCGGGUUCGAGUCCCGUACGGAACG [C22U C31G C33A G38A U47A],≤ 0.5
8,GUUCCGUUGGCGUAAUGGUAAUGCGUCUCCGUCCUAAGGAGAAGACUGUGGGUUCGAGUCCCGUACGGAACG [C22U C31G C49U],0.552
9,GUUCCGUUGGCGUAAUGGUAAUGCGUCUCCGUCCUAAGGAGAAGACUGCGGGUUCGAGUGCCGUACGGAACG [C22U C31G C60G],≤ 0.5
10,GUUCCGUUGGCGUAAUGGUAAUGCGUCUCCGUCCUAAAGAGAAGACAGCGGGUUCGAGUCCUGUACGGAACG [C22U C31G G38A U47A C62U],≤ 0.5
11,GUUCCGUUGGCGUAAUGGUAAUGCGUCUCCGUCCUAAGGAGAAGACUGCAGGUUCGAGUCCCGUACGGAACG [C22U C31G G50A],0.606
12,GUUCCGUUGGCGUAAUGGUAAUGCGUCUCCGUCCUAAGGAGAAGACUGCGCGUUCGAGUCCAGUACGGAACG [C22U C31G G51C C62A],≤ 0.5
13,GUUCCGUUGGCGUAAUGGUAAUGCGUCUCCGUCCUAAGGAGAAGACUGCGGGUUCUAGUCCCGUACGGAACG [C22U C31G G56U],0.528
14,GUUCCGUUGGCGUAAUGGUAAUGCGUCUCCGUCCAAAGGAGAAGACUGUGGGUUCGAGUCCCGUAUAGAACG [C22U C31G U35A C49U C66U G67A],≤ 0.5
15,GUUCCGUUGGCGUAAUGGUAAUGCGUCUCCGUCCUAAGGAGAAGACUGCGGGAUCGAGUCCCGUACGGAACG [C22U C31G U53A],≤ 0.5
16,GUUCCGUUGGCGUAAUGGUAAUGCGUCUCCUUCCUAAGGAGAAGACUGCGGGUUCGAGUCCCGUACGGAACG [C22U C31U],0.94
17,GUUCCGUUGGCGUAAUGGUAAUGCGUCUCCUUCCUAAGGAGAAGACUGCGGGUUCGAGUGCCGUACGGAGCG [C22U C31U C60G A70G],≤ 0.5
18,GUUCCGUUGGCGUAAUGGUAAUGCGUCUCCCUGAUAAGGAGACGACUGCGGGUUCGAGUCCCGUUCGGAACG [C22U C33G C34A A43C A65U],≤ 0.5
19,GUUCCGUUGGCGUAAUGGUAAUGCGUCUCCCUGAUAAGGAGACGACUGCGGGUUUGAGUCCCGUACGGAACG [C22U C33G C34A A43C C55U],≤ 0.5
